The results in this text go back to PubChem BioAssay.

Calls of active or inactive are those of the source.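 Rule for the calls, unless noted: active = fluorescence slope higher than the sample average by over 3 SD (cut at about -0.22 in these data, passing the limit was not always enough); inactive = the rest.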

The nature of experiment [1]: inhibitors of TNFa-induced NFkB p65 translocation, primary screen, imaging, HUVEC, MLSMR starter and 10KST1 sets (AID 438;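 active = inhibition above 20% together with a positive visual image hit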;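 note: compound added about 3h40 before a 20 min TNFalpha stimulation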;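 for inhibition: signal is the nuclear over cytoplasmic p65 intensity ratio per well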). As to conditions: HUVEC TNFa-induced p65 nuclear translocation; cell count: measured here: nuclei count (cytotoxicity indicator), at 2.08 µM; inhibition: at 2 µM, stronger effect = higher value, 0% TNFa-plus-vehicle, 100% no-TNFa wells.
Experiment [2] in a line: inhibitors of mutant huntingtin aggregation, primary screen, imaging, exon1htt(103Q)mCFP cells, high-content imaging (AID 483;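 active = visual image review flags a hit and inhibition of aggregation exceeds 20%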;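 note: compound exposure lasted 3 days before fixation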;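 for nuclei count: percent of the per-plate median nuclei count of sample wells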). As to conditions: exon1htt(103Q)mCFP cell line, aggregate imaging, at 2 µM; inhibition of aggregation: stronger effect = higher value; nuclei count: measured here: cell count, toxicity.
Experiment [3] can be described thus: inhibitors of E-selectin induction by TNFa, primary screen, imaging, HUVEC, immunofluorescence, MLSMR starter and 10KST1 sets (AID 487;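 active = visually confirmed hit in the image check and inhibition above 20%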;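 for inhibition: signal is fraction of cell area covered by stained E-selectin grains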;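 for nuclei count: 100% = median nuclei count of all wells on the same plate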). As to conditions: HUVEC TNFalpha-induced E-selectin immunofluorescence imaging, at 2 µM; inhibition: stronger effect = higher value; nuclei count: measured here: cell number, toxicity.
The target of experiment [4] is Voltage-gated potassium channel subunit beta-2 (Rattus norvegicus) (UniProt P62483). Nature of the experiment: KvBeta enzyme negative modulators, primary screen, biochemical, NADPH fluorescence (AID 622).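 Note: slope of raw intensity against log time taken from 70 to 1610 s.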 The following applies: recombinant KvBeta, 4-cyanobenzaldehyde reduction, at 10 µM, stronger effect = higher value.
Chain of Voltage-gated potassium channel subunit beta-2 (Rattus norvegicus) (P62483 whole entry, looked up): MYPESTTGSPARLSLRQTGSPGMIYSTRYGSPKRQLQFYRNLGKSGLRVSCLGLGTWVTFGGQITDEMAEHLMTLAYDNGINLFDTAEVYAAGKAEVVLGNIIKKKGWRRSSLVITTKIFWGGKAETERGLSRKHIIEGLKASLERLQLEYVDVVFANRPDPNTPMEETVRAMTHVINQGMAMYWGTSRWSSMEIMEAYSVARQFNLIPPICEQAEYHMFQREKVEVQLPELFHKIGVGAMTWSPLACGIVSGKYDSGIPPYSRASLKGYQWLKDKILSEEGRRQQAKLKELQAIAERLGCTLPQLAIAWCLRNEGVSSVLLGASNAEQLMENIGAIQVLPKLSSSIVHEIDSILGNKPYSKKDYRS
The target is the same in experiment [5]. Nature of the experiment: KvBeta positive modulators, primary screen, biochemical, NADPH fluorescence (AID 623;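 active = NADPH fluorescence slope more negative than the mean of all samples by about 3 SD, 99.7% confidence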;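 note: fluorescence intensity change per second fitted from 20 to 320 s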). The following applies: Recombinant KvBeta, NADPH fluorescence decrease slope, 10 min; at 10 µM; stronger effect = lower value.
The target in experiment [6] is Muscarinic acetylcholine receptor M4 (Homo sapiens) (UniProt P08173). Nature of the experiment: compounds altering M4/GIRK thallium flux, either direction, primary screen, M4 allosteric agonist project, cell-based, HEK293 M4/GIRK, BTC-AM (AID 625;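 active = fluorescence slope after compound addition differing from the mean of all tested samples at 99.7% confidence, mostly higher but some lower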;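 note: thallium influx through GIRK channels coupled to M4 in HEK293 cells with BTC-AM dye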). As to conditions: at 10 µM, actives lie on both sides. An outline of the steps: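 Material: HEK293 cells with M4 receptor and GIRK channels; Times: cells overnight at 37 °C, BTC-AM loading 1 h, reads 2 min total; Technique: kinetic BTC-AM fluorescence sampled at 1 Hz, 10 s pre-addition baseline; Read-out basis: slope over 15–24 s of trace normalized to starting intensity; Controls: carbachol positive, DMSO negative.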
Chain of Muscarinic acetylcholine receptor M4 (Homo sapiens) (P08173 whole entry, looked up): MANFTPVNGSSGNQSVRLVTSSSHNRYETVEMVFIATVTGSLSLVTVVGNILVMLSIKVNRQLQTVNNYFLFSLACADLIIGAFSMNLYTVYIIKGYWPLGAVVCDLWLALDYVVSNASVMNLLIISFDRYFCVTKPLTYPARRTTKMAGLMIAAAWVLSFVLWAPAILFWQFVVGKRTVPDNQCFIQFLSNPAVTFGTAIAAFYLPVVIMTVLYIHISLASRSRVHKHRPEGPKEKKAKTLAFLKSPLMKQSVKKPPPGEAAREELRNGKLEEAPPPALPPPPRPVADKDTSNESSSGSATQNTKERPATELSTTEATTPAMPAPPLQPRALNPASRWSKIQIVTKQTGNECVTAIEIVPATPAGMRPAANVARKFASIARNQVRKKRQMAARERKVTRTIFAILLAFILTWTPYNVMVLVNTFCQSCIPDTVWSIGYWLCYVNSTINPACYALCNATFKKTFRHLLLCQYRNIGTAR

A short description of experiment [7]: inhibitors of Sendai virus-induced IRF3 signaling, primary screen, TLR/RLR signaling modifier project, cell-based, Sendai virus stimulus, luciferase, 10K MLSCN set (AID 602276;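 active = inhibition at or above 50% at 10 µM; inactive = inhibition below 50%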;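 note: firefly luciferase from ISG56 promoter only with Renilla not read in this screen; 0% = Sendai virus plus DMSO and 100% = medium plus DMSO without virus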). As to conditions: HEK293 RL24 IRF3 luciferase reporter, at 10 µM, stronger effect = higher value.
The nature of experiment [8]: inhibitors of poly I:C-induced TLR3 signaling, primary screen, cell-based, poly I:C stimulus, luciferase, 10K MLSCN set (AID 602277;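 active = inhibition of the reporter signal at or above 50%; inactive = inhibition below 50%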). The following applies: HEK293-TLR3 RL24 IRF3 luciferase reporter, at 10 µM, stronger effect = higher value.

Turning to `CC(=O)C1=C(O)C(=O)N(Cc2cccnc2)C1c1ccccc1` (stereo not given), the cell count in experiment [1] came out at 429. The inhibition in experiment [1] was -2% (inactive); in experiment [3], -58.9% (inactive); in experiment [7] it was 6.76% (inactive); in experiment [8] it was 18.6% (inactive). Also, the inhibition of aggregation in experiment [2] was -8.8% (inactive). In addition, the nuclei count in experiment [2] was determined as 97.7%; in experiment [3] it was 115%. The fluorescence slope in experiment [4] is -0.537 (inactive); in experiment [6], 0.00492 (inactive). In addition, in experiment [5], the NADPH fluorescence slope was -2.4e-05 (inactive).
In the case of `CC(=O)c1c(C)[nH]c(C(=O)NC2=NCCS2)c1C`, in experiment [1], the cell count worked out at 459. For the same compound, the inhibition in experiment [1] was -9.6% (inactive); in experiment [3] it was 23.6% (inactive); in experiment [7] it was -2.52% (inactive); in experiment [8], -11.8% (inactive). In experiment [2], the inhibition of aggregation is 15.8% (inactive). Further, the nuclei count in experiment [2] was 61.1%; in experiment [3], 95.2%. Further, the results for the fluorescence slope in experiment [4] and in experiment [6] were -0.571 (inactive) and 0.00678 (inactive), respectively. The NADPH fluorescence slope in experiment [5] is -1.9e-05 (inactive).
In the case of `Cn1c(COc2ccccc2)nnc1SCC(=O)Nc1ccc(N2CCOCC2)c(Cl)c1`, in experiment [1], the cell count is 497. Also, the inhibition in experiment [1] is -6.9% (inactive); in experiment [3] it was -6.4% (inactive); in experiment [7], 13.5% (inactive); in experiment [8], 17.5% (inactive). Moreover, in experiment [2], the inhibition of aggregation is -10.9% (inactive). Also, the nuclei count in experiment [2] and in experiment [3] was 102% in each case. Further, the fluorescence slope is -0.477 (inactive) in experiment [4] and 0.00548 (inactive) in experiment [6]. For the same compound, the NADPH fluorescence slope in experiment [5] is -6.6e-05 (inactive).
With `CCOC(=O)CS(=O)(=O)c1nc(-c2ccccc2)cc(C(F)(F)F)n1`, the cell count in experiment [1] is 380. Moreover, the inhibition was 2.8% (inactive) in experiment [1], -15.5% (inactive) in experiment [3], 20.1% (inactive) in experiment [7] and 32.7% (inactive) in experiment [8]. In addition, the inhibition of aggregation in experiment [2] is -12.2% (inactive). The nuclei count in experiment [2] turned out to be 102%; in experiment [3], 116%. The results for the fluorescence slope in experiment [4] and in experiment [6] were -0.462 (inactive) and 0.00498 (inactive), respectively. For the same compound, the NADPH fluorescence slope in experiment [5] is -1.5e-05 (inactive).
Turning to `CC(n1cnnn1)C12CC3CC(CC(C3)C1)C2` (stereo not given), the cell count in experiment [1] is 555. Moreover, the inhibition in experiment [1] was 1.3% (inactive); in experiment [3], 16.7% (inactive); in experiment [7] it was 16.5% (inactive); in experiment [8], 32.3% (inactive). The inhibition of aggregation in experiment [2] is 0.3% (inactive). In addition, the nuclei count in experiment [2] is 106%; in experiment [3], 114%. Further, the fluorescence slope is -0.495 (inactive) in experiment [4] and 0.00589 (inactive) in experiment [6]. For the same compound, the NADPH fluorescence slope in experiment [5] is 0.000168 (inactive).
As to `COc1ccccc1-c1nc(C#N)c(N2CCN(c3ccccc3)CC2)o1`, the cell count in experiment [1] came to 730. In addition, the inhibition in experiment [1] was -10.2% (inactive); in experiment [3], -96.9% (inactive); in experiment [7], 15.8% (inactive); in experiment [8], 12% (inactive). The inhibition of aggregation in experiment [2] is 17% (inactive). Further, the nuclei count in experiment [2] amounted to 119%; in experiment [3] it was 93.4%. For the same compound, the values for the fluorescence slope in experiment [4] and in experiment [6] were -0.495 (inactive) and 0.00604 (inactive), respectively. Also, the NADPH fluorescence slope in experiment [5] is 1.8e-05 (inactive).
Consider `CCOc1ccccc1C1CC(=O)NC(SCC)=C1C#N` (stereo not given), for which the cell count in experiment [1] worked out at 465. For the same compound, the inhibition was -13% (inactive) in experiment [1], -10% (inactive) in experiment [3], 9.15% (inactive) in experiment [7] and 17.5% (inactive) in experiment [8]. For the same compound, in experiment [2], the inhibition of aggregation is 18.7% (inactive). The nuclei count in experiment [2] was found to be 84.4%; in experiment [3] it was 130%. Also, the results for the fluorescence slope in experiment [4] and in experiment [6] were -0.326 (inactive) and 0.00457 (inactive), respectively. Further, the NADPH fluorescence slope in experiment [5] is -7.3e-05 (inactive).
For `COc1ccc(-c2cc(C(=O)NCc3ccc(Cl)cc3)no2)cc1OC`, the cell count in experiment [1] was found to be 358. The inhibition in experiment [1] was -2.5% (inactive); in experiment [3], 41% (inactive); in experiment [7], 14.3% (inactive); in experiment [8] it was -8.76% (inactive). Moreover, the inhibition of aggregation in experiment [2] is -5.6% (inactive). Besides, the nuclei count in experiment [2] and in experiment [3] was 106% in each case. Moreover, the fluorescence slope in experiment [4] is -0.19 (inactive); in experiment [6], 0.00727 (inactive). For the same compound, in experiment [5], the NADPH fluorescence slope is -1.3e-05 (inactive).
As for `CN(C)c1nc(Nc2ccc(Cl)cc2)nc(OCC#N)n1`, the cell count in experiment [1] is 387. Further, the inhibition was -23% (inactive) in experiment [1], -109% (inactive) in experiment [3], 24.2% (inactive) in experiment [7] and 37.1% (inactive) in experiment [8]. The inhibition of aggregation in experiment [2] was -6.1% (inactive). Besides, the nuclei count in experiment [2] was 78.6%; in experiment [3] it was 128%. The fluorescence slope was -0.574 (inactive) in experiment [4] and 0.00241 (inactive) in experiment [6]. Moreover, in experiment [5], the NADPH fluorescence slope is 1.7e-05 (inactive).
Consider `CCOC(=O)c1c(NC(=O)CSc2nc3c(c(=O)n(C)c(=O)n3C)n2C(C)C)sc(C)c1C`, for which the cell count in experiment [1] was 547. For the same compound, the inhibition in experiment [1] is 1.2% (inactive); in experiment [3], 26.4% (inactive); in experiment [7] it was 18% (inactive); in experiment [8], 20.6% (inactive). The inhibition of aggregation in experiment [2] is 17.1% (inactive). The results for the nuclei count in experiment [2] and in experiment [3] were 110% and 82.3%, respectively. In addition, the fluorescence slope is -0.564 (inactive) in experiment [4] and 0.00617 (inactive) in experiment [6]. For the same compound, the NADPH fluorescence slope in experiment [5] was -2.9e-05 (inactive).
